# From PubChem
# Rows were chosen to be rich in hits. Some 2.3% of all compounds tested hit in one or more screens of this group.
# SDO1 yeast rescue – sdo1-depleted yeast growth rescue; 0.21% of 140,000 active; z-score at 10 µM; AID 817; S. cerevisiae sdo1-depleted JHY4D growth rescue, OD600 30 h; active compounds read high; pdr5 snq2 efflux-pump mutant strain;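 active = z-score above 3 at both the 24 hr and the 30 hr optical density reads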;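 note: z-score against mean and SD of all compound wells on the same plate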
# ROMK primary – modulators of human ROMK potassium channel; 2% of 130,000 active; AID 1918; B-score at 10 µM; P48048; Tet-inducible ROMK, thallium flux fluorescence; actives lie on both sides;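 active = signal ratio slope over the read window, or its plate-corrected B-score, at least 3 SD from the plate mean, either direction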;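 note: B-score of the F/F0 ratio slope over 7 to 12 s after thallium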
# Target sequence (P48048 whole entry, looked up): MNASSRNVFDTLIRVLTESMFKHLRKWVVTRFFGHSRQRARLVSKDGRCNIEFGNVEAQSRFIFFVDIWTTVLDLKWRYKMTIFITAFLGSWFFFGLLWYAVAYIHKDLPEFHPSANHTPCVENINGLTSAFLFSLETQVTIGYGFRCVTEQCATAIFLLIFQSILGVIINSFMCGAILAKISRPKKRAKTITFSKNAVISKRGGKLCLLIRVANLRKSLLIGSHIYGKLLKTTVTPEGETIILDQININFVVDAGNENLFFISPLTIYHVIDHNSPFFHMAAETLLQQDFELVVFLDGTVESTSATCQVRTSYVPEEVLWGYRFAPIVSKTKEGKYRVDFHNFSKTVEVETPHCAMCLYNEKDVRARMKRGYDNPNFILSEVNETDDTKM
# Autophagy HCS – modulators of autophagy; MEF GFP-LC3 puncta imaging; test concentration mostly 10 µM; calls only at 10 µM (by protocol); 0.98% of 190,000 active; AID 463193;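 active = percentage of spot-positive cells more than 3 SD above its plate mean, without a fluorescence outlier flag or 80% toxicity; inconclusive = no clear call, values can overlap the other calls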;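 note: spot-positive cell cutoff set from DMSO-treated cells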
# ABCB1 inh – blocks JC-1 efflux by human ABCB1 transporter; P08183; CCRF-Adr cells, flow cytometry; inhibition, % at 6.6 µM; 0.067% of 190,000 active; AID 1326; in the data active = inhibition above about 40%;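 note: 0% = vehicle and 100% = reference inhibitor; higher value means more JC-1 retained so stronger ABCB1 efflux block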
# Insulin prom up – MIN6 insulin promoter up-regulation; z-score at 5 µM; AID 1625; 0.3% of 190,000 active; MIN6 insulin promoter-GFP reporter, high-content imaging; active compounds read high;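 active = z-score above 3 at 5 µM with at least 500 cells counted in the well; inconclusive = wells under 500 cells, flagged as cytotoxic or low count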
# ABCG2 block – human ABCG2 inhibition, ABCB1 as counter-screen; Q9UNQ0; IgMXP3 cells, JC-1 efflux, flow cytometry; inhibition, % at 6.6 µM; 0.1% of 190,000 active;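 active = inhibition above 80%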;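 note: 0% = DMSO and 100% = nicardipine control wells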
#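 Assay system – ABCG2 IgMXP3 and barcoded ABCB1 CCRF-Adr cell mix · Input – 3 million cells/mL in well · Reagent – JC-1 fluorescent substrate · Compound – single test compound dose, 6.6 µM final · Timing – 10 min exposure at 25 °C with rotation, no wash · Detection – flow cytometry of retained JC-1 fluorescence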
# ROMK hit retest – retested hit modulating human ROMK potassium channel | shares compounds with ROMK primary | ROMK thallium flux, fluorescence ratio; active compounds read low | normalized thallium flux (F/F0 slope) at 10 µM | 54% of 3,000 active | AID 1917;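 active = Flux at 10 µM at least 3 SD below or above vehicle control mean in one or both replicates; inconclusive = no clear call, values can overlap the other calls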
# An asterisk follows results filed as active; i = inactive; ? = inconclusive; / = no result shown.
SMILES,SDO1 yeast rescue,ROMK primary,Autophagy HCS,ABCB1 inh,Insulin prom up,ABCG2 block,ROMK hit retest
Cc1cc(Sc2ncnc(N)c2[N+](=O)[O-])ncn1,/,-0.97*,i,0,-0.36,16,0.078
O=C(OCCN1C(=O)c2ccccc2C1=O)c1cc(S(=O)(=O)N2CCOCC2)ccc1Cl,-1.2,0.16,i,1,0.57,3,/
COc1ccc(Cl)cc1NC(=O)CN1CCC(n2nnc3cc(C)ccc32)CC1,-2.1,-0.86,i,1,-4,5,/
CCC(C)N=C1Sc2nc3ccc(C)cc3cc2CN1CCOC (stereo not drawn),/,-1.6,i,1,-0.73,4,/
Cc1ccc(S(=O)(=O)N2CCCCC2C(=O)O)s1 (stereo not drawn),/,0.052,i,0,-0.37,0,/
O=C(O)c1ccc(COc2ccc3ccccc3c2/C=C2/NC(=O)N(c3ccccc3)C2=O)cc1,1.9,0.68,i,-6,0.3,-8,/
O=C(Cc1ccccc1)Nc1ccccc1N1CCN(c2ccccc2)CC1,-1.1,0.0055,i,2,1.7,3,/
O=C(/C=C/c1c(Cl)cccc1Cl)NCc1ccco1,-0.01,1.7*,i,0,0.26,0,0.079
CC#CC(=O)N1CCC(CO)(CCc2ccccc2)CC1,/,-0.021,i,0,/,1,/
COc1ccccc1/C=C/C=N/NC(=O)CC1C(=O)NN=C1C (stereo not drawn),/,-11*,/,/,0.66,/,0.077
c1ccc(CN2C3=NCCN3c3ccccc32)cc1,1,-0.21,i,0,-0.43,1,/
CCOC(=O)C(=Cc1ccc(-n2cncn2)cc1)C(=O)OCC,/,-5.1*,i,0,-0.59,1,0.063*
O=C(c1ccccc1Cl)N1CCNCC1,0.05,1.4,i,0,/,3,/
CCOc1cc(CNc2ccc3c(c2)OCCO3)cc(Br)c1OC,-0.27,4.9*,i,0,-1.6,2,0.076
Cc1ccc(N=Cc2cc3c(cc2O)OC(N)=C(C#N)C3c2ccccc2)cc1 (stereo not drawn),0.66,/,i,0,/,0,/
CCOc1ccc2nc(NC(=O)C(NS(=O)(=O)c3cccc4nsnc34)C(C)C)sc2c1 (stereo not drawn),-0.27,/,i,2,-0.26,1,0.056*
Cc1cc(C)nc(/N=C(\N)Nc2ccccc2-c2ccccc2)n1,/,-4.8*,i,4,-2.2,4,0.053*
CC(/C=N/NC(=O)c1cccnc1)=C\c1ccccc1,/,0.049,i,0,-0.1,6,/
O=S(=O)(c1cccc(F)c1)N1CCCN(c2ccc(C(F)(F)F)cn2)CC1,/,/,/,/,0.83,/,/
COc1ccccc1-c1csc(NC(=O)c2ccc(N3C(=O)CCC3=O)cc2)n1,/,1.2,i,0,1.1,2,/
CNc1ccc(/C=C(\C#N)c2ccccn2)cc1[N+](=O)[O-],/,-0.14,i,1,-0.24,7,/
CC(=O)c1sc(Nc2nc3cc4c(cc3s2)OCO4)nc1C,/,-0.068,i,-1,-0.45,-6,/
CC(C)C[C@H](NC(=O)c1nc[nH]c1C(=O)N(C)Cc1ccccc1)C(=O)OC(C)(C)C,/,/,i,2,2.3,3,/
Cn1cccc1-c1cc(C(=O)N/N=C/C=C/c2ccccc2)[nH]n1,/,-0.13,i,0,-0.5,0,/
C/C(=N\NC(=S)NCc1ccccc1)c1ccc(C)o1,/,1.4,i,0,0.31,11,/
SMILES,SDO1 yeast rescue,ROMK primary,Autophagy HCS,ABCB1 inh,Insulin prom up,ABCG2 block,ROMK hit retest
O=C(O)C1CC=CCC1C(=O)NCc1ccccc1 (stereo not drawn),0.42,0.83,i,-1,0.21,-1,/
c1ccc(Cn2c(-c3cncs3)nc3ccccc32)cc1,-0.74,-2.5*,i,0,0.35,2,0.06*
O=C(CCS(=O)(=O)Cc1ccc(Cl)cc1)NCCc1ccccc1,/,-0.4,i,0,/,1,/
COCC(C)NC(=O)CSc1nnc(-c2cccc(S(=O)(=O)N3CCCCC3)c2)o1 (stereo not drawn),/,0.064,i,0,-0.27,2,/
O=C(CCl)Nc1nc(-c2ccco2)c(-c2ccco2)s1,-1.6,-4.2*,i,-1,-0.12,8,0.053*
CN(C)CCNC(=O)/C(=C/c1ccc(-c2ccc(Cl)cc2)o1)NC(=O)c1ccccc1,0.91,-4.4*,i,1,-0.75,6,0.06*
O=C(CN1CCOCC1)Nc1c2c(nc3ccccc13)N(Cc1ccccc1)CC2,0.35,/,i,1,0.82,6,/
Cn1cc(/C=C2\SC(=O)N(c3ccc(O)cc3)C2=O)c2ccccc21,/,/,/,/,-1.3,/,/
Cc1cccc(C)c1N/C=C/c1onc(C)c1[N+](=O)[O-],0.62,0.58,i,0,0.5,1,/
CC1(C)CC(=O)C(C=NCC2CCN(C(=O)Cc3ccccc3)CC2)=C(O)C1,/,-3.8*,i,0,1.7,-1,0.084
COc1cccc(/C=N/Nc2ncnc(Cl)c2N)c1O,-0.73,/,i,0,?,18,/
Cc1ccc(N2NC3(CCN(C(N)=O)CC3)NC2=O)cc1,/,0.24,i,0,-0.08,1,/
CC1=NN(C(=O)Cn2nc([N+](=O)[O-])c(Br)c2C)C(O)(C(F)(F)F)C1 (stereo not drawn),1.4,/,i,2,-0.11,18,/
O=C(NNC(=S)Nc1ccc(Br)cc1Cl)c1ccncc1,1.4,6*,i,-1,-0.15,6,0.11*
Cc1ccc(-c2ccc(/C=N/c3ncn[nH]3)o2)cc1Cl,-0.22,3.4*,i,0,-0.18,1,0.087
CC1(C)CC(=O)C(C=NCCN2CCN(C3CC(=O)N(c4ccc(Cl)c(Cl)c4)C3=O)CC2)=C(O)C1 (stereo not drawn),/,-6.7*,i,0,-0.41,3,0.077
CCc1ccc2[nH]c(=O)c(CN(CCN(CC)CC)C(=S)NCc3ccco3)cc2c1,/,-3.3*,i,0,/,0,0.064*
O=C(NCc1cccnc1)/C(=C\c1ccc(-c2ccc(Br)cc2)o1)S(=O)(=O)c1ccccc1,-1.9,/,i,0,-1.6,-1,/
COc1ccc(N2CCc3c(C)nc4c(OC)cc(OC)cc4c32)cc1,/,-1.6,i,6,/,5,/
CCCCc1ccc(N/C(N)=N/c2nc(C)cc(C)n2)cc1,/,/,/,/,-0.23,/,0.057*
Cc1ccc(SCCN)cc1C,/,-3*,i,1,-0.66,0,0.068*
Oc1[nH]c2ccccc2c1N=Nc1ccccc1,/,/,/,/,0.1,/,0.068*
CCN(Cc1ccccc1)C(=O)CS(=O)(=O)c1ccccc1,/,/,i,0,-1,-1,/
O=C(Nc1sc2c(c1C(=O)c1ccccc1)CCCC2)c1cccnc1,0.12,-3.7*,i,3,-0.21,15,0.068*
O=C(O)c1cccc(N/N=C/C2=C(Cl)c3cc(Cl)ccc3SC2)c1,/,0.76*,i,-2,0.61,-4,0.08
